# High-throughput results from PubChem.
# UPR XBP1 act – activators of adaptive XBP1 UPR arm, primary screen, cell-based, CHO-XBP1 luciferase reporter, luminescence, uHTS; IRE1-XBP1 UPR activation; percent of tunicamycin response, DMSO as zero; activation, % at 20 µM; 0.33% of 330,000 active; AID 463104, 2010;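 active = versus positive control, 20 µM dose yields 30% or more activation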;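 note: 100% = tunicamycin at 10 µg/mL and 0% = DMSO only wells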
#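 Test system: CHO-XBP1 luciferase reporter cells | Buffer or medium: Serum-containing F12 medium, 10% FBS | Schedule: 6 h compound exposure at 37 °C, 5% CO2 | Detection: Steady-Glo luciferase glow luminescence, 10 min after reagent addition | Read-out basis: Activation, % of tunicamycin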
# UBC13 inh – UBC13 polyubiquitin chain formation inhibitors, primary screen, biochemical, TR-FRET, uHTS | inhibition, % at 20 µM | 0.47% of 330,000 active | AID 485273, 2010; in the data active = inhibition above about 45%, passing the limit was not always enough
# Apaf-1 inh – inhibitors of human Apaf-1 apoptosome, primary screen, biochemical, DEVD-Rh110 fluorescence, uHTS | Apoptotic protease-activating factor 1 (Homo sapiens), O14727 | reconstituted apoptosome caspase-3 activity | inhibition, % at 20 µM | 0.71% of 330,000 active | AID 489030, 2010; active = inhibition of at least 40% at 20 µM;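 note: plate controls were DMSO wells for no effect and DEVD-CHO caspase inhibitor wells for full effect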
#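 System: Apoptosome proteins | Medium: Hepes pH 7.5 with detergent and BSA | Also added: Cytochrome c trigger plus (Z-DEVD)2-Rh110 caspase-3 substrate | Incubation: 30 min compound preincubation, 50 min activation, room temperature | Detection: Rhodamine 110 fluorescence at Ex 480/Em 540 nm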
# UPR CHOP act – activators of apoptotic CHOP UPR arm, primary screen, cell-based, CHO-CHOP luciferase reporter, luminescence, uHTS | UPR activation; percent of tunicamycin response over DMSO baseline | activation, % at 10 µM | 0.34% of 330,000 active;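 active = at 10 µM dose, activation of 40% or more, normalized to positive control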;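 note: 100% = tunicamycin at 10 µg/mL and 0% = DMSO alone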
#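 System: CHO-CHOP luciferase reporter cell line; amount: 500 cells/well; buffer or medium: F12 medium containing 10% fetal bovine serum; incubation: 6 h compound exposure at 37 °C after overnight seeding; measured by: luciferase luminescence after 10 min with Steady-Glo reagent; evaluation: % reporter activation, DMSO baseline versus tunicamycin full activation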
# Mdm2-MdmX inh – inhibitors of human Mdm2-MdmX association, primary screen, cell-based, luminescence, split luciferase, SaOS-2, uHTS; Protein Mdm4 (Homo sapiens) + E3 ubiquitin-protein ligase Mdm2 (Homo sapiens), …; AID 485346, 2010; 3% of 330,000 active; SaOS-2 split-luciferase Mdm2/MdmX complementation; inhibition, % at 8 µM;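 active = inhibition of at least 50% at 8 µM in the primary screen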
# Mdm2-MdmX conf – Mdm2-MdmX complex disruptors, retested hits, confirmation, luminescence, single concentration; 55% of 10,000 active; inhibition, % at 8 µM; shares compounds with Mdm2-MdmX inh; Mdm2-MdmX binding, luminescent assay; AID 489028, 2010; in the data active = inhibition above about 40%
# FLuc counter – full-length luciferase signal inhibition, confirmation, counter-screen for Mdm2/MdmX interaction inhibitor project, cell-based, single concentration, SaOS-2; shares compounds with Mdm2-MdmX inh; SaOS-2 full-length luciferase counterscreen, luminescence; inhibition, % at 8 µM; 77% of 6,200 active; AID 504607, 2011;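 active = mean inhibition at 8 µM reaching about 37%, which flags the compound as non-specific, limit read from the data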;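 note: p53-null SaOS-2 cells with luciferase driven by a doxycycline-inducible promoter; compound on cells about two nights before reading with doxycycline added after day one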
# Starred values were filed as active, the others as inactive; · = no result shown. Hits are enriched below; roughly 4.1% of the tested compounds scored in any of these assays.
SMILES,UPR XBP1 act,UBC13 inh,Apaf-1 inh,UPR CHOP act,Mdm2-MdmX inh,Mdm2-MdmX conf,others
Cc1cccc([C@@H]2[C@@H]3C(=O)N(Cc4ccccc4)C(=O)[C@@H]3[C@]3(Cc4ccc(Cl)cc4)C(=O)N(c4ccc(Br)cc4)C(=O)N23)c1,1.0,-25.4,9.2,-0.1,90.4*,99.5*,FLuc counter=49.4*
CCC(=O)Nc1nc(C)c(-c2csc(Nc3ccc(C(=O)O)cc3)n2)s1,0.0,-2.2,7.9,-1.3,19.6,·,
CCCCN(CCCC)CCNC(=O)c1cn(CC)c2ccc(S(=O)(=O)N3CCc4ccccc4C3)cc2c1=O,-1.2,14.9,29.6,1.4,71.9*,23.9,
Cc1nn(CC(=O)Nc2ccc3c(c2)OCO3)c(C)c1Cl,-0.7,3.8,-2.2,0.7,-9.3,·,
Cc1cccc(C(=O)NNC2=C(C(=O)C(F)(F)F)CCC2)c1O,-3.5,-27.1,-1.4,2.0,61.8*,5.8,
COc1cc(OC)cc(C(=O)Nc2ccc3c(c2)CCCN3C(=O)c2cccs2)c1,-3.1,-1.4,15.0,2.1,77.7*,60.0*,FLuc counter=86.1*
Oc1ccc(N=Nc2ccccc2C(F)(F)F)c2cccnc12,-0.9,-141.5,15.7,7.0,83.3*,85.8*,FLuc counter=23.3
COc1ccc2oc(=O)c(/C(C)=N/Nc3ccccc3)cc2c1,5.0,6.2,9.4,-1.5,6.9,·,
COc1ccc(Cl)cc1NC(=O)c1nnn(CC(=O)Nc2cc(C)cc(C)c2)c1N,-1.9,-5.1,5.0,0.3,94.0*,57.0*,FLuc counter=55.2*
CCCOc1ccc(Cc2nc(N)nc(N)n2)cc1,-2.7,8.5,-20.5,-2.0,38.3,·,
Cc1ccccc1NC(=O)c1nc(S(C)(=O)=O)ncc1Cl,-11.3,0.6,-6.3,16.5,39.1,·,
COc1ccccc1-c1nnc(Sc2nc([N+](=O)[O-])nn2C)o1,-1.4,-6.5,3.6,-0.6,77.6*,99.0*,FLuc counter=49.9*
Cc1cc(OCC(=O)NC2CC(C)(C)NC(C)(C)C2)c2c(C)c(C)c(=O)oc2c1,-2.0,8.3,7.9,-1.7,25.6,·,
O=C(NCC(c1cccnc1)N1CCN(c2ccccc2F)CC1)c1cccc(Cl)c1 (configuration not stated),0.2,6.9,-2.4,0.5,26.3,·,
C/C(=N\NC(=O)c1ccc(NS(=O)(=O)c2cccs2)cc1)c1ccccn1,-1.9,-12.2,-6.1,1.2,58.1*,-5.9,
C[n+]1c2n(c3ccccc31)N=C(c1ccccc1)CS2,-1.7,7.5,-3.7,-2.4,13.5,·,
COC(=O)c1cc2sccc2n1Cc1nc(-c2ccc(OC)cc2)oc1C,-3.5,0.2,13.2,0.3,68.2*,28.4,
COc1cccc(-c2nn(C)c3sc(C(=O)NCc4ccc(C)o4)cc23)c1,-2.0,34.8,20.6,0.5,70.2*,15.1,
CCOc1cc(CNCCCN2CCOCC2)cc(Br)c1OCc1ccccc1Cl,14.6,38.9,11.8,4.2,91.9*,33.5,FLuc counter=52.2*
Cc1ccc(S(=O)(=O)NC(Cc2ccccc2)C(=O)NN)cc1 (configuration not stated),-5.6,1.1,-2.9,-1.7,15.2,·,
Cc1cc(C)nc(NC(=NCCc2c[nH]c3ccccc23)NC(=O)Nc2ccccc2)n1,-3.1,-6.6,-8.0,1.2,63.9*,34.0,FLuc counter=63.3*
COc1ccc(OC)c(S(=O)(=O)N2CCCC(C(=O)NCCN3CCOCC3)C2)c1 (configuration not stated),-3.0,5.5,0.7,2.0,23.9,·,
